Laboratory results reported in article PMC3125946 (Biochemistry, 2011).

T1: MjCobY (Methanocaldococcus jannaschii, UniProt Q58517, G153D)
T1 sequence (Q58517 1-196 G153D): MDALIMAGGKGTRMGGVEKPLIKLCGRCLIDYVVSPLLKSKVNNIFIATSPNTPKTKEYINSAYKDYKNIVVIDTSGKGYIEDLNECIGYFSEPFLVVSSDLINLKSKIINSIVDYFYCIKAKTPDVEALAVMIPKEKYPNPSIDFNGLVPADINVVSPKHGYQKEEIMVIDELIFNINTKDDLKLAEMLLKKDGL


Target: T1, MjCobY
Assay: isothermal titration calorimetry
Type: binding
How it was run: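 Recombinant G153D variant purified by heat step (75°C, 15 min), ammonium sulfate, hydrophobic interaction, anion exchange and size-exclusion chromatography; dialysed at 4 °C against Tris-HCl 50 mM pH 8.0, NaCl 50 mM, MgCl2 10 mM, TCEP 4 mM. GTP in spent dialysate; 1 mM stock titrated by 27 injections into 18 µM protein dimers at 27 °C.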

Molecule	Kd [nM]
Nc1nc2c(ncn2[C@@H]2O[C@H](COP(=O)(O)OP(=O)(O)OP(=O)(O)O)[C@@H](O)[C@H]2O)c(=O)[nH]1 [GTP]	400 ± 40

Target: the molecule itself
Assay: SEC

Molecule	percent dimer (Monomer:Dimer Ratio) [%]	percent monomer (Monomer:Dimer Ratio) [%]
MjCobY^G8D (enzyme, Methanocaldococcus jannaschii, UniProt Q58517 1-196, looked up) MDALIMADGKGTRMGGVEKPLIKLCGRCLIDYVVSPLLKSKVNNIFIATSPNTPKTKEYINSAYKDYKNIVVIDTSGKGYIEDLNECIGYFSEPFLVVSSDLINLKSKIINSIVDYFYCIKAKTPDVEALAVMIPKEKYPNPSIDFNGLVPAGINVVSPKHGYQKEEIMVIDELIFNINTKDDLKLAEMLLKKDGL	67	33
MjCobY D83G (enzyme, Methanocaldococcus jannaschii, UniProt Q58517 1-196, looked up) MDALIMAGGKGTRMGGVEKPLIKLCGRCLIDYVVSPLLKSKVNNIFIATSPNTPKTKEYINSAYKDYKNIVVIDTSGKGYIEGLNECIGYFSEPFLVVSSDLINLKSKIINSIVDYFYCIKAKTPDVEALAVMIPKEKYPNPSIDFNGLVPAGINVVSPKHGYQKEEIMVIDELIFNINTKDDLKLAEMLLKKDGL	18	82
MjCobY P54A (enzyme, Methanocaldococcus jannaschii, UniProt Q58517 1-196, looked up) MDALIMAGGKGTRMGGVEKPLIKLCGRCLIDYVVSPLLKSKVNNIFIATSPNTAKTKEYINSAYKDYKNIVVIDTSGKGYIEDLNECIGYFSEPFLVVSSDLINLKSKIINSIVDYFYCIKAKTPDVEALAVMIPKEKYPNPSIDFNGLVPAGINVVSPKHGYQKEEIMVIDELIFNINTKDDLKLAEMLLKKDGL	50	50
MjCobY K19A (enzyme, Methanocaldococcus jannaschii, UniProt Q58517 1-196, looked up) MDALIMAGGKGTRMGGVEAPLIKLCGRCLIDYVVSPLLKSKVNNIFIATSPNTPKTKEYINSAYKDYKNIVVIDTSGKGYIEDLNECIGYFSEPFLVVSSDLINLKSKIINSIVDYFYCIKAKTPDVEALAVMIPKEKYPNPSIDFNGLVPAGINVVSPKHGYQKEEIMVIDELIFNINTKDDLKLAEMLLKKDGL	64	36
MjCobY E18D (enzyme, Methanocaldococcus jannaschii, UniProt Q58517 1-196, looked up) MDALIMAGGKGTRMGGVDKPLIKLCGRCLIDYVVSPLLKSKVNNIFIATSPNTPKTKEYINSAYKDYKNIVVIDTSGKGYIEDLNECIGYFSEPFLVVSSDLINLKSKIINSIVDYFYCIKAKTPDVEALAVMIPKEKYPNPSIDFNGLVPAGINVVSPKHGYQKEEIMVIDELIFNINTKDDLKLAEMLLKKDGL	60	40
MjCobY Y80F (enzyme, Methanocaldococcus jannaschii, UniProt Q58517 1-196, looked up) MDALIMAGGKGTRMGGVEKPLIKLCGRCLIDYVVSPLLKSKVNNIFIATSPNTPKTKEYINSAYKDYKNIVVIDTSGKGFIEDLNECIGYFSEPFLVVSSDLINLKSKIINSIVDYFYCIKAKTPDVEALAVMIPKEKYPNPSIDFNGLVPAGINVVSPKHGYQKEEIMVIDELIFNINTKDDLKLAEMLLKKDGL	26	74
MjCobY P20A (enzyme, Methanocaldococcus jannaschii, UniProt Q58517 1-196, looked up) MDALIMAGGKGTRMGGVEKALIKLCGRCLIDYVVSPLLKSKVNNIFIATSPNTPKTKEYINSAYKDYKNIVVIDTSGKGYIEDLNECIGYFSEPFLVVSSDLINLKSKIINSIVDYFYCIKAKTPDVEALAVMIPKEKYPNPSIDFNGLVPAGINVVSPKHGYQKEEIMVIDELIFNINTKDDLKLAEMLLKKDGL	37	63
MjCobY^G153D (enzyme, Methanocaldococcus jannaschii) MDALIMAGGKGTRMGGVEKPLIKLCGRCLIDYVVSPLLKSKVNNIFIATSPNTPKTKEYINSAYKDYKNIVVIDTSGKGYIEDLNECIGYFSEPFLVVSSDLINLKSKIINSIVDYFYCIKAKTPDVEALAVMIPKEKYPNPSIDFNGLVPADINVVSPKHGYQKEEIMVIDELIFNINTKDDLKLAEMLLKKDGL	46	54
MjCobY T53S (enzyme, Methanocaldococcus jannaschii, UniProt Q58517 1-196, looked up) MDALIMAGGKGTRMGGVEKPLIKLCGRCLIDYVVSPLLKSKVNNIFIATSPNSPKTKEYINSAYKDYKNIVVIDTSGKGYIEDLNECIGYFSEPFLVVSSDLINLKSKIINSIVDYFYCIKAKTPDVEALAVMIPKEKYPNPSIDFNGLVPAGINVVSPKHGYQKEEIMVIDELIFNINTKDDLKLAEMLLKKDGL	24	76
MjCobY D101G (enzyme, Methanocaldococcus jannaschii, UniProt Q58517 1-196, looked up) MDALIMAGGKGTRMGGVEKPLIKLCGRCLIDYVVSPLLKSKVNNIFIATSPNTPKTKEYINSAYKDYKNIVVIDTSGKGYIEDLNECIGYFSEPFLVVSSGLINLKSKIINSIVDYFYCIKAKTPDVEALAVMIPKEKYPNPSIDFNGLVPAGINVVSPKHGYQKEEIMVIDELIFNINTKDDLKLAEMLLKKDGL	66	34
MjCobY P94A (enzyme, Methanocaldococcus jannaschii, UniProt Q58517 1-196, looked up) MDALIMAGGKGTRMGGVEKPLIKLCGRCLIDYVVSPLLKSKVNNIFIATSPNTPKTKEYINSAYKDYKNIVVIDTSGKGYIEDLNECIGYFSEAFLVVSSDLINLKSKIINSIVDYFYCIKAKTPDVEALAVMIPKEKYPNPSIDFNGLVPAGINVVSPKHGYQKEEIMVIDELIFNINTKDDLKLAEMLLKKDGL	48	52
MjCobY R13A (enzyme, Methanocaldococcus jannaschii, UniProt Q58517 1-196, looked up) MDALIMAGGKGTAMGGVEKPLIKLCGRCLIDYVVSPLLKSKVNNIFIATSPNTPKTKEYINSAYKDYKNIVVIDTSGKGYIEDLNECIGYFSEPFLVVSSDLINLKSKIINSIVDYFYCIKAKTPDVEALAVMIPKEKYPNPSIDFNGLVPAGINVVSPKHGYQKEEIMVIDELIFNINTKDDLKLAEMLLKKDGL	86	14
